Measured values of several laboratories.
Lines come from different studies, so protocols differ.
Target: Vascular endothelial growth factor receptor 2 (KDR, Homo sapiens, UniProt P35968)

SMILES	test	setting	measurement	value
CCOc1cc(-c2nncn2C)ccc1Nc1ncc2cc(C)nc(NCC(C)(C)C)c2n1	enzyme activity, inhibitor, FRET	1 µM	inhibition	< 15%
CC(=O)N1CCC(c2ccc(C(=O)NC3=NCCN3)cc2C(F)(F)F)CC1	cell-free assay, competition with immobilised ligand	1 µM	remaining binding	80%
O=C1Nc2ccc(Cl)cc2C1=Cc1cc(Cl)c(O)c(Cl)c1	cell-free assay	0.5 µM	remaining signal	86.1%
COc1ccc(NC(=O)c2c(Nc3ccccc3)sc(C(=O)NN=Cc3ccc(OC)c(O)c3)c2NC(C)=O)cc1	enzyme activity, inhibitor	0.1 µM	remaining activity	83.2%
CN(C)C1CCN(CC#Cc2nn(C3CCCC3)c3nc(NCc4ccccc4)ncc23)C1 (stereo not drawn)	enzyme activity, inhibitor, FRET	1 µM	inhibition	14%
CCCCN(CCCC)C(=O)CN1C[C@H](c2cc(OC)c3c(c2)OCO3)[C@@H](C(=O)O)[C@@H]1CC(C)(C)CCC	cell-free assay, competition with immobilised ligand	1 µM	remaining binding	88.7%
CSc1nc(C)c(-c2ccnc(Nc3ccc(N4CCOCC4)cc3)c2)[nH]1	enzyme activity, inhibitor	10 µM	inhibition	95.1%
COc1ccc(NC(=O)c2c(Nc3ccccc3)sc(C#N)c2NC(=O)CNc2ccc([N+](=O)[O-])cc2)cc1	enzyme activity, inhibitor	10 µM	remaining activity	71.8%
c1nc2c(Nc3ccc4c(c3)OCCO4)nc(Nc3ccc4c(c3)OCCO4)nc2[nH]1	enzyme activity, inhibitor	10 µM	activity vs control	11%
O=C(CSc1nc2nccnc2c(=O)n1CCc1ccccc1)Nc1nccs1	enzyme activity, inhibitor	10 µM	inhibition	10%
CCS(=O)(=O)c1cc2cc(C[C@@](O)(CC(C)(C)c3ccc(F)cc3C(N)=O)C(F)(F)F)[nH]c2cn1	cell-free assay, competition with immobilised ligand	1 µM	remaining binding	92%
Cc1sc(C(=O)NC2COC2)cc1-n1cc(NC(=O)Nc2c(F)cccc2Cl)cn1	enzyme activity, inhibitor	10 µM	remaining activity	88.2%
COc1ccc2cc(OCC3(C(=O)O)CN(C(=O)c4ccc(F)cc4)C3)ccc2c1	cell-free assay, competition with immobilised ligand	1 µM	remaining binding	100%
Cc1ccc(C(=O)NCc2ccsc2)cc1C#Cc1cn(C(C)C)c2ncnc(N)c12	enzyme activity, inhibitor	1 µM	activity vs control	0%
O=C1Cc2c([nH]c3ccc(Br)cc23)-c2ccccc2N1	cell-free assay	0.5 µM	remaining signal	98.1%
COc1ccc(NC(=O)c2c(Nc3ccccc3)sc(C(=O)NN=Cc3cc(OC)c(OC)c(OC)c3)c2NC(C)=O)cc1	enzyme activity, inhibitor	10 µM	remaining activity	71.1%
Nc1ncnc2occ(-c3ccc(NC(=O)Nc4cc(C(F)(F)F)ccc4F)cc3)c12	cell-free assay	20 µM	remaining signal	0%
COc1ccc(NC(=O)c2c(Nc3ccccc3)sc(C#N)c2NC(=O)CNc2ccc(Br)cc2)cc1	enzyme activity, inhibitor	10 µM	remaining activity	35.4%
CC(=O)Nc1c(C(C)=O)c(=O)n(C)c2nc(-c3ccc(Cl)cc3Cl)c(-c3ccc(Cl)cc3)cc12	cell-free assay, competition with immobilised ligand	1 µM	remaining binding	94%
COc1ccc(NC(=O)c2c(Nc3ccccc3)sc(C#N)c2NC(=O)CNc2ccc(Cl)cc2)cc1	enzyme activity, inhibitor	10 nM	remaining activity	98%
CNC(=O)c1cc2c(Oc3ccc(NC(=O)C4(C(=O)Nc5ccc(F)cc5)CC4)cc3)ccnc2cc1OC	enzyme activity, inhibitor, radiometric	1 µM	inhibition	82%
O=C(O)c1cc(-c2ccc(C3CCNCC3)cc2)c2ccc(-c3ccc(C(F)(F)F)cc3)cc2c1	cell-free assay, competition with immobilised ligand	1 µM	remaining binding	100%
N#CCCc1ccc2c(c1)-c1[nH]c3ccc([N+](=O)[O-])cc3c1CC(=O)N2	cell-free assay	0.5 µM	remaining signal	75.5%
FC(F)(F)c1ccc2c(c1)nc(-c1cccnc1)n2C1CC1	cell-free assay, competition with immobilised ligand	1 µM	remaining binding	100%
COc1cc2nccc(Oc3ccc(NC(=O)c4c5n(n(-c6ccc(F)cc6)c4=O)CCCC5)cc3)c2cc1OC	enzyme activity, inhibitor	0.1 µM	inhibition	22%
Cc1c(NC(=O)c2cc(C(N)=O)nc3cc(F)ccc23)c(C(F)(F)F)nn1Cc1ccc(C(C)(C)C)cc1	cell-free assay, competition with immobilised ligand	1 µM	remaining binding	100%
COc1ccc(COc2ccc(Cc3cnc(N)nc3N)cc2OC)cc1	cell-free assay	0.5 µM	remaining signal	109%
COc1cc2ncnc(Nc3ccc(Oc4ccccc4)c(C)c3C)c2cc1OC	enzyme activity, inhibitor	1 µM	inhibition	16%
COc1ccc(NC(=O)c2c(Nc3ccccc3)sc(C(=O)NN=Cc3ccc(Cl)cc3)c2NC(C)=O)cc1	enzyme activity, inhibitor	10 nM	remaining activity	96.1%
O=C1Nc2ccc(Br)cc2/C1=C/c1cc2c([nH]1)CCCC2	cell-free assay	0.5 µM	remaining signal	70.9%
